Test results as given in ChEMBL document CHEMBL1125042, “Hypolipidemic activity of rifamycin derivatives” (J Med Chem, 1990).
Converted amounts (≈) assume the structure as drawn.

What was measured:
Format in all cases: functional
Rattus norvegicus [1] = test: Hypolipidemic activity was determined in male rats, and high-density lipoprotein level was determined at 20 mg/kg
In short: (§1)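 Male Wistar rats (200–230 g), eight per group, were dosed orally in PEG 400 at 8 a.m. for 4 days, plus a second dose at 4 p.m. on day 4. Rats were fasted 16 h and killed 16 h after the last dose. Sera from pairs of rats were pooled. LDL (up to 1.040 g/cm³) was separated by ultracentrifugation and the HDL infranatant taken. Cholesterol was measured enzymatically. Results are % versus vehicle control, mean ± SEM of four pools, Student's t test.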

Rattus norvegicus [2] = test: Tested for hypolipidemic activity in male rats, cholesterol was determined in serum at 20 mg/kg
In short: (§2)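 Groups of eight male Wistar rats (200–230 g) dosed orally in PEG 400, either daily for 7 days (killed 24 h after the last dose) or for 4 days with a second dose on day 4 (killed 16 h later). Fasted 16 h. Paired sera pooled, lipoproteins separated by ultracentrifugation (1.006 and 1.040 g/cm³), HDL taken as the infranatant. Cholesterol measured enzymatically; % vs vehicle, mean ± SEM of four pools.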

Rattus norvegicus [3] = test: Hypolipidemic activity was determined in male rats, and low-density lipoprotein level was determined at 20 mg/kg; in short: as §1
Staphylococcus aureus = test: Antibacterial activity against Staphylococcus aureus 10B
In short: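 Agar dilution on DST agar with 2-fold drug dilutions. Inoculum of 10⁴ viable S. aureus 10B was taken from liquid-nitrogen stock, thawed 30 min and not subcultured. It was applied by multipoint replicator and incubated overnight at 37 °C. MIC is the lowest concentration inhibiting growth relative to control cultures.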

Rattus norvegicus [4] = test: Hypolipidemic activity was determined in male rats, and high-density lipoprotein level was determined at 50 mg/kg; in short: as §1
Rattus norvegicus [5] = test: Hypolipidemic activity was determined in male rats, and low-density lipoprotein level was determined at 50 mg/kg; in short: as §1
Rattus norvegicus [6] = test: Tested for hypolipidemic activity in male rats, cholesterol was determined in serum at 50 mg/kg; in short: as §2

Compound	Activity (Rattus norvegicus [1])	Activity (Rattus norvegicus [2])	Activity (Rattus norvegicus [3])	MIC (Staphylococcus aureus)	Activity (Rattus norvegicus [4])	Activity (Rattus norvegicus [5])	Activity (Rattus norvegicus [6])
CCOC(=O)C1CCN(c2c3c(O)c4c(O)c(C)c5c(c4c2O)C(=O)C(C)(O/C=C/C(OC)C(C)C(OC(C)=O)C(C)C(O)C(C)C(O)C(C)/C=C/C=C(/C)C(=O)N3)O5)CC1 (configuration not stated)	-16%	-16%	5%	< 0.1 µg/mL	–	–	–
COC1/C=C/OC2(C)Oc3c(C)c(O)c4c(O)c(c5[nH]c(N6CCN(Cc7ccccc7)CC6)nc5c4c3C2=O)NC(=O)/C(C)=C\C=C\C(C)C(O)C(C)C(O)C(C)C(OC(C)=O)C1C (configuration not stated)	–	–	–	0.005 µg/mL (≈ 0.00558 µM)	-33%	-23%	-27%
Cc1cc(C)c(CN2CCNCC2)c(C)c1	–	–	–	128 µg/mL (≈ 586 µM)	-5%	0%	-7%
COC1/C=C/OC2(C)Oc3c(C)c(O)c4c(O)c(c(N5CCC(CO)CC5)c(O)c4c3C2=O)NC(=O)/C(C)=C\C=C\C(C)C(O)C(C)C(O)C(C)C(OC(C)=O)C1C (configuration not stated)	-10%	-14%	-7%	< 0.1 µg/mL	–	–	–
COC1/C=C/OC2(C)Oc3c(C)c(O)c4c(O)c(c(N5CCC(Cc6ccccc6)CC5)c(O)c4c3C2=O)NC(=O)/C(C)=C\C=C\C(C)C(O)C(C)C(O)C(C)C(OC(C)=O)C1C (configuration not stated)	-51%	-53%	-66%	0.04 µg/mL (≈ 0.0459 µM)	–	–	–
COC1/C=C/OC2(C)Oc3c(C)c(O)c4c(O)c(c(N5CCC(CC6CCCCC6)CC5)c(O)c4c3C2=O)NC(=O)/C(C)=C\C=C\C(C)C(O)C(C)C(O)C(C)C(OC(C)=O)C1C (configuration not stated)	-67%	-62%	-31%	1 µg/mL (≈ 1.14 µM)	–	–	–
COC1/C=C/OC2(C)Oc3c(C)c(O)c4c(O)c(c(N5CCN(CC(C)C)CC5)c(O)c4c3C2=O)NC(=O)/C(C)=C\C=C\C(C)C(O)C(C)C(O)C(C)C(OC(C)=O)C1C (configuration not stated)	–	–	–	0.005 µg/mL (≈ 0.00597 µM)	-60%	-64%	-50%
COC1/C=C/OC2(C)Oc3c(C)c(O)c4c(O)c(c(O)c(O)c4c3C2=O)NC(=O)/C(C)=C\C=C\C(C)C(O)C(C)C(O)C(C)C(OC(C)=O)C1C (configuration not stated)	–	–	–	0.1 µg/mL (≈ 0.14 µM)	15%	41%	4%
COC1/C=C/OC2(C)Oc3c(C)c(O)c4c(O)c(c(N5CCC(=O)CC5)c(O)c4c3C2=O)NC(=O)/C(C)=C\C=C\C(C)C(O)C(C)C(O)C(C)C(OC(C)=O)C1C (configuration not stated)	-9%	1%	53%	< 0.1 µg/mL	–	–	–
CCC1CCC2CN(N=Cc3c4c(O)c5c(O)c(C)c6c(c5c3O)C(=O)C(C)(O/C=C/C(OC)C(C)C(OC(C)=O)C(C)C(O)C(C)C(O)C(C)/C=C/C=C(/C)C(=O)N4)O6)CCN2C1 (configuration not stated)	–	–	–	0.005 µg/mL (≈ 0.00561 µM)	-69%	-31%	-62%
CO[C@H]1/C=C/O[C@@]2(C)Oc3c(C)c(O)c4c(O)c(cc(O)c4c3C2=O)NC(=O)/C(C)=C\C=C\[C@H](C)[C@H](O)[C@@H](C)[C@@H](O)[C@@H](C)[C@H](OC(C)=O)[C@@H]1C [RIFAMYCIN]	–	–	–	0.001 µg/mL (≈ 0.00143 µM)	1%	21%	4%
COC1/C=C/OC2(C)Oc3c(C)c(O)c4c(O)c(c(N5CCN(Cc6ccccc6)CC5)c(O)c4c3C2=O)NC(=O)/C(C)=C\C=C\C(C)C(O)C(C)C(O)C(C)C(OC(C)=O)C1C (configuration not stated)	–	–	–	0.004 µg/mL (≈ 0.00459 µM)	-36%	-56%	-29%
Cc1cc(C)c(CN2CCN(C3=CC(=O)c4ccccc4C3=O)CC2)c(C)c1	–	–	–	> 128 µg/mL	6%	18%	-1%
COC1/C=C/OC2(C)Oc3c(C)c(O)c4c(O)c(c(C=NN5CCN(Cc6c(C)cc(C)cc6C)CC5)c(O)c4c3C2=O)NC(=O)/C(C)=C\C=C\C(C)C(O)C(C)C(O)C(C)C(OC(C)=O)C1C (configuration not stated)	–	–	–	0.05 µg/mL (≈ 0.0531 µM)	-79%	-39%	-81%
COC1/C=C/OC2(C)Oc3c(C)c(O)c4c(O)c(c(C=NN5CCN(Cc6cccc7ccccc67)CC5)c(O)c4c3C2=O)NC(=O)/C(C)=C\C=C\C(C)C(O)C(C)C(O)C(C)C(OC(C)=O)C1C (configuration not stated)	–	–	–	0.02 µg/mL (≈ 0.0211 µM)	-75%	-35%	-69%
COC1/C=C/OC2(C)Oc3c(C)c(O)c4c(O)c(c(N5CCC(C)CC5)c(O)c4c3C2=O)NC(=O)/C(C)=C\C=C\C(C)C(O)C(C)C(O)C(C)C(OC(C)=O)C1C (configuration not stated)	-30%	-23%	23%	< 0.1 µg/mL	–	–	–

Compound	Activity (Rattus norvegicus [1])	Activity (Rattus norvegicus [2])	Activity (Rattus norvegicus [3])	MIC (Staphylococcus aureus)	Activity (Rattus norvegicus [4])	Activity (Rattus norvegicus [5])	Activity (Rattus norvegicus [6])
COC1/C=C/OC2(C)Oc3c(C)c(O)c4c(O)c(c(N5CCC(C6CCCC6)CC5)c(O)c4c3C2=O)NC(=O)/C(C)=C\C=C\C(C)C(O)C(C)C(O)C(C)C(OC(C)=O)C1C (configuration not stated)	-40%	-42%	-41%	< 0.1 µg/mL	–	–	–
CCCCCCCCCCCCN1CCN(c2c3c(O)c4c(O)c(C)c5c(c4c2O)C(=O)C(C)(O/C=C/C(OC)C(C)C(OC(C)=O)C(C)C(O)C(C)C(O)C(C)/C=C/C=C(/C)C(=O)N3)O5)CC1 (configuration not stated)	-53%	-56%	-68%	0.15 µg/mL (≈ 0.158 µM)	–	–	–
COC1/C=C/OC2(C)Oc3c(C)c(O)c4c(O)c(c5nc6cc(C)ccc6nc5c4c3C2=O)NC(=O)/C(C)=C\C=C\C(C)C(O)C(C)C(O)C(C)C(OC(C)=O)C1C (configuration not stated)	–	–	–	< 0.008 µg/mL	–	-21%	-14%
COC1/C=C/OC2(C)Oc3c(C)c(O)c4c(O)c(c5c(c4c3C2=O)=NC2(CCN(CC(C)C)CC2)N=5)NC(=O)/C(C)=C\C=C\C(C)C(O)C(C)C(O)C(C)C(OC(C)=O)C1C (configuration not stated)	–	–	–	0.001 µg/mL (≈ 0.00118 µM)	-21%	14%	-7%
COC1/C=C/OC2(C)Oc3c(C)c(O)c4c(O)c(c(N5CCC(C(C)(C)C)CC5)c(O)c4c3C2=O)NC(=O)/C(C)=C\C=C\C(C)C(O)C(C)C(O)C(C)C(OC(C)=O)C1C (configuration not stated)	-48%	-51%	-52%	< 0.1 µg/mL	–	–	–
COC1/C=C/OC2(C)Oc3c(C)c(O)c4c(O)c(c(C=NN5CCN(C6CCCC6)CC5)c(O)c4c3C2=O)NC(=O)/C(C)=C\C=C\C(C)C(O)C(C)C(O)C(C)C(OC(C)=O)C1C (configuration not stated)	–	–	–	0.01 µg/mL (≈ 0.0114 µM)	-59%	-60%	-62%
COC1/C=C/OC2(C)Oc3c(C)c(O)c4c(O)c(c(N5CCC(C(C)C)CC5)c(O)c4c3C2=O)NC(=O)/C(C)=C\C=C\C(C)C(O)C(C)C(O)C(C)C(OC(C)=O)C1C (configuration not stated)	-61%	-61%	-54%	< 0.1 µg/mL	–	–	–
COC1/C=C/OC2(C)Oc3c(C)c(O)c4c(O)c(c(N)c(O)c4c3C2=O)NC(=O)/C(C)=C\C=C\C(C)C(O)C(C)C(O)C(C)C(OC(C)=O)C1C (configuration not stated)	–	–	–	0.003 µg/mL (≈ 0.00421 µM)	6%	19%	-2%
COC1/C=C/OC2(C)Oc3c(C)c(O)c4c(O)c(c(C=O)c(O)c4c3C2=O)NC(=O)/C(C)=C\C=C\C(C)C(O)C(C)C(O)C(C)C(OC(C)=O)C1C (configuration not stated)	–	–	–	0.01 µg/mL (≈ 0.0138 µM)	-14%	19%	-5%
COC1/C=C/OC2(C)Oc3c(C)c(O)c4c(O)c(c(N5CCC(O)CC5)c(O)c4c3C2=O)NC(=O)/C(C)=C\C=C\C(C)C(O)C(C)C(O)C(C)C(OC(C)=O)C1C (configuration not stated)	-3%	0%	13%	< 0.1 µg/mL	–	–	–
COC1/C=C/OC2(C)Oc3c(C)c(O)c4c(O)c(c(N5CCN(Cc6ccc(C(C)(C)C)cc6)CC5)c(O)c4c3C2=O)NC(=O)/C(C)=C\C=C\C(C)C(O)C(C)C(O)C(C)C(OC(C)=O)C1C (configuration not stated)	-71%	-70%	-70%	0.5 µg/mL (≈ 0.539 µM)	–	–	–
COC1/C=C/OC2(C)Oc3c(C)c(O)c4c(O)c(c(N5CCN(Cc6ccc(Cl)cc6)CC5)c(O)c4c3C2=O)NC(=O)/C(C)=C\C=C\C(C)C(O)C(C)C(O)C(C)C(OC(C)=O)C1C (configuration not stated)	–	–	–	0.002 µg/mL (≈ 0.00221 µM)	-73%	-85%	-74%
COC1/C=C/OC2(C)Oc3c(C)c(O)c4c(O)c(c(C=NN5CCN6CCCCC6C5)c(O)c4c3C2=O)NC(=O)/C(C)=C\C=C\C(C)C(O)C(C)C(O)C(C)C(OC(C)=O)C1C (configuration not stated)	–	–	–	0.005 µg/mL (≈ 0.00579 µM)	-53%	-27%	-49%
CCC1CCN(c2c3c(O)c4c(O)c(C)c5c(c4c2O)C(=O)C(C)(O/C=C/C(OC)C(C)C(OC(C)=O)C(C)C(O)C(C)C(O)C(C)/C=C/C=C(/C)C(=O)N3)O5)CC1 (configuration not stated)	-61%	-57%	-51%	< 0.1 µg/mL	–	–	–
COC1/C=C/OC2(C)Oc3c(C)c(O)c4c(O)c(c(N5CCNCC5C(=O)O)c(O)c4c3C2=O)NC(=O)/C(C)=C\C=C\C(C)C(O)C(C)C(O)C(C)C(OC(C)=O)C1C (configuration not stated)	–	–	–	0.5 µg/mL (≈ 0.605 µM)	5%	53%	-2%
COC1/C=C/OC2(C)Oc3c(C)c(O)c4c(=O)c(c5oc6cc(C)ccc6nc-5c4c3C2=O)NC(=O)/C(C)=C\C=C\C(C)C(O)C(C)C(O)C(C)C(OC(C)=O)C1C (configuration not stated)	–	–	–	0.001 µg/mL (≈ 0.00125 µM)	-21%	-21%	-14%
